In all, about 2,500 compounds went through this assay and about 460 (18%) were called active. These entries were drawn from the full list. Values without a mark were called inactive.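 How the source made its calls: active means mean activation above a cutoff of low control average plus 3 SD from the earlier screen (cut at about 12% in these data); inactive means the rest.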
Assay: compound fluorescence interference without thin filaments, confirmation, artefact control for cardiac RTF calcium sensitizer project, biochemical (AID 504382)
Conditions: IANBD fluorescence interference counterscreen, buffer, EC20 Ca2+; at 7.2 µM; stronger effect = higher value; scaled: EC20 calcium 0, EC100 calcium 100
In short: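 Technique: fluorescence, 480/540 nm / Medium: MOPS-based buffer with KCl, MgCl2, EGTA, NTA, DTT, pH 7.2 / Probe or stimulus: calcium at EC20 level, 0.472 mM final / Repeats: triplicate wells per compound / Times: 15 min compound exposure at 25 °C / Measure: compound fluorescence interference relative to control well signal range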

| SMILES | fluorescence artifact activation |
| --- | --- |
| CCCCNC(=O)Nc1nnc(-c2ccccc2)o1 | 0.13% |
| CN1CCS/C1=C/C=C1/SC(=S)N(Cc2ccccc2)C1=O | -0.03% |
| COc1ccc(N2C(=O)[C@@H]3[C@H](C2=O)[C@H](C(C)=O)N2c4ccccc4C=C[C@@H]32)cc1 | 0.08% |
| Cn1cccc1/C=C1/SC(=S)N(CC(=O)O)C1=O | 52.3% (active) |
| COc1ccc(C)cc1Nc1n[n+](-c2ccccc2)c(-c2cc([N+](=O)[O-])cc(OC)c2O)s1 | -0.11% |
| COc1cc(/C=C/C(=O)c2ccc3c(c2)OCO3)cc(Cl)c1O | 1.66% |
| Cc1ccc2[nH]c(C)c(/C=C/c3cc[n+](C)cc3)c2c1 | 54.8% (active) |
| O=C1c2ccsc2SCCN1Cc1ccc(F)cc1 | 7.58% |
| C=CCNc1sc(C(=O)c2ccc(Br)s2)c(N)c1C#N | 37% (active) |
| C/C(N)=C(/C#N)C(=O)CSc1n[nH]c(-c2cccs2)n1 | 0.14% |
| Cc1c(C)[n+](=O)c(-c2ccc(Br)cc2)c(C)n1[O-] | 412% (active) |
| O=C(/C=C/c1ccccc1)N/C(=C/c1ccccc1)C(=O)NCCCO | 0.08% |
| O=C(Nc1nc2c(s1)CN(Cc1ccccc1)CC2)c1cccc(S(=O)(=O)N2CCc3ccccc32)c1 | -0.03% |
| COC(=O)Cn1c(C)c(/C=C/c2cc[n+](C)cc2)c2ccccc21 | 0.1% |
| O=C(NCc1ccco1)C1CCC(N2C(=O)C3C4CCC(C4)C3C2=O)CC1 (stereo not given) | 0.07% |
| O=C(NCc1cccc(C(F)(F)F)c1)c1cccc2c1C(=O)c1ccc(N3CCC(Cc4ccccc4)CC3)cc1S2(=O)=O | 0.26% |
| COc1ccc(-c2nnc(-c3cccnc3)o2)cc1 | 15.1% (active) |
| CC(C)OC(=O)CN1C(=O)S/C(=C/c2ccc(N3CCCCC3)o2)C1=O | 0.64% |
| CC(=O)c1nnn(-c2nc(N3CCCC3)nc(N(c3ccccc3)c3ccccc3)n2)c1C | 0.23% |
| COCCNC(=O)CSc1nc(N)c(NC(=O)c2ccccc2F)c(=O)[nH]1 | 1.87% |
| Oc1[nH]c2ccccc2c1N=Nc1cccc(Cl)c1 | 0.77% |
| CN(C)c1ccc(NC2=C([N+](=O)[O-])CS(=O)(=O)C2)cc1 | 3.15% |
| COc1ccc(-n2c(O)c(/C=N/NS(=O)(=O)c3cc(C)ccc3C)c3ccccc3c2=O)cc1OC | 0.84% |

| SMILES | fluorescence artifact activation |
| --- | --- |
| CSc1nc2c(c(=O)[nH]c(=O)n2C)n1CCCc1ccccc1 | 0.1% |
| C=CCN1C(=O)C(Cc2cccc(Cl)c2)S/C1=N/N=C/c1ccco1 (stereo not given) | 0.07% |
| CN1CCc2c(sc3nc(SCC(N)=O)n(-c4ccccc4)c(=O)c23)C1 | -0.02% |
| CCCCNc1nc(-c2ccccc2)nc(-n2ccnc2)n1 | 1.09% |
| O=[n+]1c2c(n([O-])c3cc(F)c(N4CCCC4)cc31)CCCC2 | 50.2% (active) |
| Cc1oc2c(cc(NS(=O)(=O)c3ccc(C(C)C)cc3)c3ccccc32)c1C(=O)O | -0.05% |
| O=C(O)c1ccccc1/C=N/NC(=S)NC1CCCCC1 | 0.11% |
| O=C(N/N=C/c1ccccc1OC(=O)c1ccc2c(c1)OCO2)c1cccc(F)c1 | 17.8% (active) |
| Cc1ccc(NC(=O)C(OC(=O)c2ccc(F)cc2)c2ccccc2)cc1Cl (stereo not given) | -0.03% |
| COc1cc(C2C3CN(C)CC=C3C(C#N)=C(N)C2(C#N)C#N)ccc1OC(C)C (stereo not given) | 16.8% (active) |
| O=C(COc1ccc(Cl)cc1[N+](=O)[O-])N1CCCCC1 | 18.1% (active) |
| COc1ccc(NC(=O)CS(=O)(=O)c2cccc(Cl)c2)cc1 | 0.13% |
| O=C(NC(=S)NCC1CCCO1)C(c1ccccc1)c1ccccc1 (stereo not given) | 0.17% |
| O=C(NCC1CC1)Nc1cccc(Cl)c1 | 0.16% |
| O=C(O)c1ccccc1-c1ccc(/C=C2\SC(=O)N(c3ccccc3)C2=O)o1 | 0.06% |
| COc1cccc(C2C=C(c3ccc(Br)s3)Nc3ncnn32)c1OC (stereo not given) | -0.01% |
| Cc1c(O)c(=O)c2ccccc2n1C | 2.22% |
| C=C1CCN(C(CC(C)C)C(=O)OC)S(=O)(=O)c2ccccc21 (stereo not given) | 0.08% |
| Cc1n[nH]c(C)c1N1C(=O)c2cccc3c(N4CCCCCC4)ccc(c23)C1=O | 0.08% |
| Cc1ncoc1C(=O)N1CCc2c([nH]c3ccccc23)C1C(C)(C)C (stereo not given) | 0.21% |
| Brc1ccc(-c2cn3nc4c(nc3n2)CCCC4)cc1 | 3.81% |
| Cc1ccc(NC(=O)Nc2ccc(F)cc2)cc1Cl | 4.13% |

Source: PubChem BioAssay AID504382 (The Scripps Research Institute Molecular Screening Center, 2011)
